According to ChEMBL document CHEMBL3044625, “Non-target-site-based resistance to ALS-inhibiting herbicides in six Bromus rigidus populations from Western Australian cropping fields” (Pest Manag Sci, 2012):
Active and inactive are the calls of the source. No cut-off for these calls is given here.

How the values were obtained:
[1] = tested on: Bromus diandrus var. rigidus; experiment: Herbicidal activity against ALS-inhibiting herbicide-resistant two-leaf stage Bromus diandrus var. rigidus biotype R4 seedlings exposed to compound spraying in absence of 1000 g/ha cytochrome P450 inhibitor malathion measured […]; assay type: functional
Method in brief: (§1)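 Seeds were germinated on 1% water agar for 7–10 days at ambient conditions, then sprayed at the 2–3-leaf stage. Malathion at 1000 g ha−1 was sprayed 30 min before the herbicide, or omitted. Herbicide doses were 18.75–600 g ha−1. Survival and dried above-ground biomass were assessed 21 days after treatment, with two replicates. LD50 came from non-linear regression, and R/S is the ratio of resistant to susceptible LD50.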

[2] = tested on: Bromus diandrus var. rigidus; experiment: Herbicidal activity against ALS-inhibiting herbicide-resistant two-leaf stage Bromus diandrus var. rigidus biotype R3 seedlings exposed to compound spraying in absence of 1000 g/ha cytochrome P450 inhibitor malathion measured […]; assay type: functional; method in brief: as §1
[3] = tested on: Bromus diandrus var. rigidus; experiment: Herbicidal activity against ALS-inhibiting herbicide-resistant two-leaf stage Bromus diandrus var. rigidus biotype R2 seedlings exposed to compound spraying in absence of 1000 g/ha cytochrome P450 inhibitor malathion measured […] after compound spraying; assay type: functional; method in brief: as §1
[4] = tested on: Bromus diandrus var. rigidus; experiment: Herbicidal activity against ALS-inhibiting herbicide-resistant two-leaf stage Bromus diandrus var. rigidus biotype R1 seedlings exposed to compound spraying in absence of 1000 g/ha cytochrome P450 inhibitor malathion measured […]; assay type: functional; method in brief: as §1
[5] = tested on: Bromus diandrus var. rigidus; experiment: Herbicidal activity against ALS-inhibiting herbicide-susceptible two-leaf stage Bromus diandrus var. rigidus seedlings exposed to compound spraying in absence of 1000 g/ha cytochrome P450 inhibitor malathion measured […] after compound spraying; assay type: functional; method in brief: as §1
[6] = tested on: Bromus diandrus var. rigidus; experiment: Herbicidal activity against ALS-inhibiting herbicide-resistant two-leaf stage Bromus diandrus var. rigidus biotype R6 seedlings assessed as reduction in above-ground biomass exposed to compound spraying in presence of 1000 g/ha cytochrome P450 inhibitor malathion measured […]; assay type: functional, organism-based; method in brief: as §1
[7] = tested on: Bromus diandrus var. rigidus; experiment: Herbicidal activity against ALS-inhibiting herbicide-resistant two-leaf stage Bromus diandrus var. rigidus biotype R5 seedlings assessed as reduction in above-ground biomass exposed to compound spraying in presence of 1000 g/ha cytochrome P450 inhibitor malathion measured […]; assay type: functional, organism-based; method in brief: as §1
[8] = tested on: Bromus diandrus var. rigidus; experiment: Herbicidal activity against ALS-inhibiting herbicide-resistant two-leaf stage Bromus diandrus var. rigidus biotype R4 seedlings assessed as reduction in above-ground biomass exposed to compound spraying in presence of 1000 g/ha cytochrome P450 inhibitor malathion measured […]; assay type: functional, organism-based; method in brief: as §1
[9] = tested on: Bromus diandrus var. rigidus; experiment: Herbicidal activity against ALS-inhibiting herbicide-resistant two-leaf stage Bromus diandrus var. rigidus biotype R3 seedlings assessed as reduction in above-ground biomass exposed to compound spraying in presence of 1000 g/ha cytochrome P450 inhibitor malathion measured […]; assay type: functional, organism-based; method in brief: as §1
[10] = tested on: Bromus diandrus var. rigidus; experiment: Herbicidal activity against ALS-inhibiting herbicide-resistant two-leaf stage Bromus diandrus var. rigidus biotype R1 seedlings assessed as reduction in above-ground biomass exposed to compound spraying in presence of 1000 g/ha cytochrome P450 inhibitor malathion measured […]; assay type: functional, organism-based; method in brief: as §1
[11] = tested on: Bromus diandrus var. rigidus; experiment: Herbicidal activity against ALS-inhibiting herbicide-resistant two-leaf stage Bromus diandrus var. rigidus biotype R2 seedlings assessed as reduction in above-ground biomass exposed to compound spraying in presence of 1000 g/ha cytochrome P450 inhibitor malathion measured […]; assay type: functional, organism-based; method in brief: as §1
[12] = tested on: Bromus diandrus var. rigidus; experiment: (§2) Resistance index, ratio of LD50 for ALS-inhibiting herbicide-resistant two-leaf stage Bromus diandrus var. rigidus biotype R2 in absence of 1000 g/ha cytochrome P450 inhibitor malathion to LD50 for ALS-inhibiting herbicide-susceptible two-leaf stage Bromus diandrus var. rigidus in absence of 1000 g/ha cytochrome P450 inhibitor malathion; assay type: functional; method in brief: as §1
[13] = tested on: Bromus diandrus var. rigidus; experiment: as §2, with “R1” for “R2”; assay type: functional; method in brief: as §1
[14] = tested on: Bromus diandrus var. rigidus; experiment: Herbicidal activity against ALS-inhibiting herbicide-resistant two-leaf stage Bromus diandrus var. rigidus biotype R6 seedlings exposed to compound spraying in presence of 1000 g/ha cytochrome P450 inhibitor malathion measured […]; assay type: functional; method in brief: as §1
[15] = tested on: Bromus diandrus var. rigidus; experiment: Herbicidal activity against ALS-inhibiting herbicide-resistant two-leaf stage Bromus diandrus var. rigidus biotype R5 seedlings exposed to compound spraying in presence of 1000 g/ha cytochrome P450 inhibitor malathion measured […]; assay type: functional; method in brief: as §1
[16] = tested on: Bromus diandrus var. rigidus; experiment: Herbicidal activity against ALS-inhibiting herbicide-resistant two-leaf stage Bromus diandrus var. rigidus biotype R4 seedlings exposed to compound spraying in presence of 1000 g/ha cytochrome P450 inhibitor malathion measured […] after compound spraying; assay type: functional; method in brief: as §1
[17] = tested on: Bromus diandrus var. rigidus; experiment: as §2, with “R6” for “R2”, “presence” for “absence”; assay type: functional; method in brief: as §1
[18] = tested on: Bromus diandrus var. rigidus; experiment: as §2, with “R5” for “R2”, “presence” for “absence”; assay type: functional; method in brief: as §1
[19] = tested on: Bromus diandrus var. rigidus; experiment: as §2, with “R4” for “R2”, “presence” for “absence”; assay type: functional; method in brief: as §1
[20] = tested on: Bromus diandrus var. rigidus; experiment: as §2, with “R3” for “R2”, “presence” for “absence”; assay type: functional; method in brief: as §1
[21] = tested on: Bromus diandrus var. rigidus; experiment: as §2, with “presence” for “absence”; assay type: functional; method in brief: as §1
[22] = tested on: Bromus diandrus var. rigidus; experiment: as §2, with “R1” for “R2”, “presence” for “absence”; assay type: functional; method in brief: as §1
[23] = tested on: Bromus diandrus var. rigidus; experiment: as §2, with “R6” for “R2”; assay type: functional; method in brief: as §1
[24] = tested on: Bromus diandrus var. rigidus; experiment: as §2, with “R5” for “R2”; assay type: functional; method in brief: as §1
[25] = tested on: Bromus diandrus var. rigidus; experiment: as §2, with “R4” for “R2”; assay type: functional; method in brief: as §1
[26] = tested on: Bromus diandrus var. rigidus; experiment: as §2, with “R3” for “R2”; assay type: functional; method in brief: as §1
[27] = tested on: Bromus diandrus var. rigidus; experiment: Herbicidal activity against ALS-inhibiting herbicide-resistant two-leaf stage Bromus diandrus var. rigidus biotype R3 seedlings exposed to compound spraying in presence of 1000 g/ha cytochrome P450 inhibitor malathion measured […]; assay type: functional; method in brief: as §1
[28] = tested on: Bromus diandrus var. rigidus; experiment: Herbicidal activity against ALS-inhibiting herbicide-resistant two-leaf stage Bromus diandrus var. rigidus biotype R2 seedlings exposed to compound spraying in presence of 1000 g/ha cytochrome P450 inhibitor malathion measured […]; assay type: functional; method in brief: as §1
[29] = tested on: Bromus diandrus var. rigidus; experiment: Herbicidal activity against ALS-inhibiting herbicide-resistant two-leaf stage Bromus diandrus var. rigidus biotype R1 seedlings exposed to compound spraying in presence of 1000 g/ha cytochrome P450 inhibitor malathion measured […]; assay type: functional; method in brief: as §1
[30] = tested on: Bromus diandrus var. rigidus; experiment: Herbicidal activity against ALS-inhibiting herbicide-susceptible two-leaf stage Bromus diandrus var. rigidus seedlings exposed to compound spraying in presence of 1000 g/ha cytochrome P450 inhibitor malathion measured […]; assay type: functional; method in brief: as §1
[31] = tested on: Bromus diandrus var. rigidus; experiment: Herbicidal activity against ALS-inhibiting herbicide-resistant two-leaf stage Bromus diandrus var. rigidus biotype R6 seedlings exposed to compound spraying in absence of 1000 g/ha cytochrome P450 inhibitor malathion measured […]; assay type: functional; method in brief: as §1
[32] = tested on: Bromus diandrus var. rigidus; experiment: Herbicidal activity against ALS-inhibiting herbicide-resistant two-leaf stage Bromus diandrus var. rigidus biotype R5 seedlings exposed to compound spraying in absence of 1000 g/ha cytochrome P450 inhibitor malathion measured […]; assay type: functional; method in brief: as §1
[33] = tested on: Bromus diandrus var. rigidus; experiment: Herbicidal activity against ALS-inhibiting herbicide-resistant two-leaf stage Bromus diandrus var. rigidus biotype R4 seedlings exposed to compound spraying measured 28 days after compound spraying; assay type: functional
Method in brief: (§3)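 Seedlings germinated on 1% water agar (7–10 days, ambient) were sprayed at the 2–3-leaf stage with a sulfonylurea at 1.875–240 g ha−1, with no malathion. Percent survival was scored with three replicate treatments. LD50 came from non-linear regression, and R/S is the ratio of resistant to susceptible LD50.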

[34] = tested on: Bromus diandrus var. rigidus; experiment: Herbicidal activity against ALS-inhibiting herbicide-resistant two-leaf stage Bromus diandrus var. rigidus biotype R3 seedlings exposed to compound spraying measured 28 days after compound spraying; assay type: functional; method in brief: as §3
[35] = tested on: Bromus diandrus var. rigidus; experiment: Herbicidal activity against ALS-inhibiting herbicide-resistant two-leaf stage Bromus diandrus var. rigidus biotype R2 seedlings exposed to compound spraying measured 28 days after compound spraying; assay type: functional; method in brief: as §3
[36] = tested on: Bromus diandrus var. rigidus; experiment: Herbicidal activity against ALS-inhibiting herbicide-susceptible two-leaf stage Bromus diandrus var. rigidus seedlings exposed to compound spraying measured 28 days after compound spraying; assay type: functional; method in brief: as §3
[37] = tested on: Bromus diandrus var. rigidus; experiment: Herbicidal activity against ALS-inhibiting herbicide-resistant two-leaf stage Bromus diandrus var. rigidus biotype R1 seedlings exposed to compound spraying measured 28 days after compound spraying; assay type: functional; method in brief: as §3
[38] = tested on: Bromus diandrus var. rigidus; experiment: Resistance index, ratio of LD50 for ALS-inhibiting herbicide-resistant two-leaf stage Bromus diandrus var. rigidus biotype R6 to ALS-inhibiting herbicide-susceptible two-leaf stage Bromus diandrus var. rigidus; assay type: functional; method in brief: as §3
[39] = tested on: Bromus diandrus var. rigidus; experiment: Resistance index, ratio of LD50 for ALS-inhibiting herbicide-resistant two-leaf stage Bromus diandrus var. rigidus biotype R5 to ALS-inhibiting herbicide-susceptible two-leaf stage Bromus diandrus var. rigidus; assay type: functional; method in brief: as §3
[40] = tested on: Bromus diandrus var. rigidus; experiment: Resistance index, ratio of LD50 for ALS-inhibiting herbicide-resistant two-leaf stage Bromus diandrus var. rigidus biotype R4 to ALS-inhibiting herbicide-susceptible two-leaf stage Bromus diandrus var. rigidus; assay type: functional; method in brief: as §3
[41] = tested on: Bromus diandrus var. rigidus; experiment: Resistance index, ratio of LD50 for ALS-inhibiting herbicide-resistant two-leaf stage Bromus diandrus var. rigidus biotype R3 to ALS-inhibiting herbicide-susceptible two-leaf stage Bromus diandrus var. rigidus; assay type: functional; method in brief: as §3
[42] = tested on: Bromus diandrus var. rigidus; experiment: Resistance index, ratio of LD50 for ALS-inhibiting herbicide-resistant two-leaf stage Bromus diandrus var. rigidus biotype R2 to ALS-inhibiting herbicide-susceptible two-leaf stage Bromus diandrus var. rigidus; assay type: functional; method in brief: as §3
[43] = tested on: Bromus diandrus var. rigidus; experiment: Resistance index, ratio of LD50 for ALS-inhibiting herbicide-resistant two-leaf stage Bromus diandrus var. rigidus biotype R1 to ALS-inhibiting herbicide-susceptible two-leaf stage Bromus diandrus var. rigidus; assay type: functional; method in brief: as §3
[44] = tested on: Bromus diandrus var. rigidus; experiment: Herbicidal activity against ALS-inhibiting herbicide-resistant two-leaf stage Bromus diandrus var. rigidus biotype R6 seedlings exposed to compound spraying measured 28 days after compound spraying; assay type: functional; method in brief: as §3
[45] = tested on: Bromus diandrus var. rigidus; experiment: Herbicidal activity against ALS-inhibiting herbicide-resistant two-leaf stage Bromus diandrus var. rigidus biotype R5 seedlings exposed to compound spraying measured 28 days after compound spraying; assay type: functional; method in brief: as §3

Compound: CCS(=O)(=O)c1nc2ccccn2c1S(=O)(=O)NC(=O)Nc1nc(OC)cc(OC)n1 [SULFOSULFURON]
- LD50 [1]: 239 g/ha
- LD50 [2]: 173 g/ha
- LD50 [3]: 166 g/ha
- LD50 [4]: 183 g/ha
- LD50 [5]: 21 g/ha
- Activity [6]: Active
- Activity [7]: Active
- Activity [8]: Active
- Activity [9]: Active
- Activity [10]: Active
- Activity [11]: Active
- Ratio [12]: 7.9
- Ratio [13]: 8.7
- LD50 [14]: 11 g/ha
- LD50 [15]: 12 g/ha
- LD50 [16]: 13 g/ha
- Ratio [17]: 1.8
- Ratio [18]: 2
- Ratio [19]: 2.1
- Ratio [20]: 2.6
- Ratio [21]: 1.6
- Ratio [22]: 2.6
- Ratio [23]: 6
- Ratio [24]: 6.6
- Ratio [25]: 11.3
- Ratio [26]: 8.2
- LD50 [27]: 16 g/ha
- LD50 [28]: 10 g/ha
- LD50 [29]: 16 g/ha
- LD50 [30]: 6 g/ha
- LD50 [31]: 127 g/ha
- LD50 [32]: 140 g/ha

Compound: Cc1cc(C)nc(NC(=O)NS(=O)(=O)c2ccccc2C(=O)O)n1 [SULFOMETURON]
- LD50 [33]: 30 g/ha
- LD50 [34]: 31 g/ha
- LD50 [35]: 33 g/ha
- LD50 [36]: 10 g/ha
- LD50 [37]: 30 g/ha
- Ratio [38]: 4.1
- Ratio [39]: 3.8
- Ratio [40]: 3
- Ratio [41]: 3.1
- Ratio [42]: 3.3
- Ratio [43]: 3
- LD50 [44]: 41 g/ha
- LD50 [45]: 38 g/ha
